Test results published in ChEMBL document CHEMBL2203113, “Discovery of 2-(2-oxo-1-phenyl-5-pyridin-2-yl-1,2-dihydropyridin-3-yl)benzonitrile (perampanel): a novel, noncompetitive α-amino-3-hydroxy-5-methyl-4-isoxazolepropanoic acid (AMPA) receptor antagonist” (J Med Chem, 2012).
pIC50: −log10 of the molar value.

Legend:
[1] = Antagonist activity at AMPA receptor in E18 rat cerebral cortical neurons assessed as inhibition of AMPA-induced intracellular Ca2+ response by fura-2 AM dye based fluorimetry; format: functional, cell-based
[2] = tested on: Mus musculus; test: Anticonvulsant activity in po dosed ddY mouse AMPA-induced seizure model; format: functional; conditions: read-out: MED
Procedure, shortened: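 Male 5-week-old ddY mice given compound orally as a 0.5% MC suspension 1 h before challenge. Clonic seizures induced by intracerebroventricular AMPA infusion at 2 nmol/5 μL/min; latency to clonic seizure recorded. MED taken as lowest dose giving statistically significant prolongation of latency.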

[3] = Volume of distribution at steady state in Sprague-Dawley rat at 1 mg/kg, iv; format: ADME, organism-based; design: dose 1 mg/kg, route intravenous; conditions: in vivo, read-out: Vdss
Procedure, shortened: (§1)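 Fasted male Sprague-Dawley rats, single 1 mg/kg dose iv or po, n = 3 per route. Blood drawn at set time points; plasma deproteinized with methanol/60% perchloric solution (500:1 v/v) and assayed by HPLC with fluorescence. Parameters from mean plasma concentrations of three animals by model-independent analysis; F = AUC(0-inf) oral/iv ratio.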

[4] = Oral bioavailability in Sprague-Dawley rat at 1 mg/kg; format: ADME, organism-based; conditions: in vivo; procedure, shortened: as §1
[5] = tested on: Nucleic Acid; test: Ratio of drug level in CSF to fraction unbound in plasma in ddY mouse at 0.5 mg/kg, ip after 20 mins; format: ADME, organism-based, Rattus norvegicus; design: dose 0.5 mg/kg, route intraperitoneal; conditions: in vivo
Procedure, shortened: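 Male ddY mice were dosed ip. CSF was taken by cisternal puncture and processed like plasma: deproteinized with methanol/60% perchloric solution (500:1 v/v), then analysed by HPLC with fluorescence detection. The ratio is CSF concentration over unbound plasma concentration. Each value is the mean of two or three animals.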

[6] = Ratio of drug level in brain to plasma in Sprague-Dawley rat at 10 mg/kg, po after 30 mins; format: ADME, organism-based; design: dose 10 mg/kg, route oral; conditions: brain and plasma, read-out: BPR
Procedure, shortened: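 Male Sprague–Dawley rats were dosed orally. Brain was homogenized in two volumes of water. Brain homogenate and plasma were deproteinized with methanol/60% perchloric solution (500:1 v/v) and quantified by HPLC with fluorescence detection. The ratio is brain over plasma concentration, each value the mean of two or three animals.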

[7] = Half life in healthy human; format: ADME, organism-based; conditions: in vivo
[8] = tested on: Rattus norvegicus; test: AUC in Sprague-Dawley rat at 1 mg/kg, iv; format: ADME, organism-based, Plasma; design: dose 1 mg/kg, route intravenous; conditions: in vivo; procedure, shortened: as §1
[9] = tested on: Mus musculus; test: Anticonvulsant activity in ICR mouse pentylenetetrazole-induced seizure model at 0.75 to 3 mg/kg, po after 30 mins; format: functional; conditions: 0.5 h, dose mg/kg 0.75-3
[10] = tested on: Mus musculus; test: Anticonvulsant activity in ddY mouse MES-induced seizure model 0.75 to 2.12 mg/kg, po after 1hr; format: functional; conditions: dose mg/kg 0.75-2.12
[11] = Tmax in Sprague-Dawley rat at 1 mg/kg, po; format: ADME, organism-based; design: dose 1 mg/kg, route oral; conditions: in vivo; procedure, shortened: as §1
[12] = Plasma clearance in Sprague-Dawley rat at 1 mg/kg, iv; format: ADME, organism-based; design: dose 1 mg/kg, route intravenous; procedure, shortened: as §1
[13] = tested on: Rattus norvegicus; test: AUC in Sprague-Dawley rat at 1 mg/kg, po; format: ADME, organism-based, Plasma; design: dose 1 mg/kg, route oral; conditions: in vivo; procedure, shortened: as §1
[14] = Cmax in Sprague-Dawley rat at 1 mg/kg, po; format: ADME, organism-based; design: dose 1 mg/kg, route oral; conditions: in vivo; procedure, shortened: as §1
[15] = Half life in Sprague-Dawley rat at 1 mg/kg, iv; format: ADME, organism-based; design: dose 1 mg/kg, route intravenous; conditions: in vivo; procedure, shortened: as §1
[16] = Ratio of drug level in brain to plasma in ddY mouse at 3 mg/kg, po after 60 mins; format: ADME, organism-based; design: dose 3 mg/kg, route oral; conditions: brain and plasma, read-out: BPR
Procedure, shortened: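 Male ddY mice dosed orally at 3 mg/kg; brain and plasma taken at 60 min. Brain homogenized in two volumes of water, then processed like plasma (methanol/perchloric deproteinization, HPLC with fluorescence). Ratio is the mean of two or three animals.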

[17] = tested on: Mus musculus; test: Anticonvulsant activity in DBA/2J mouse audinogenic seizure model at 0.3 to 3 mg/kg, po after 1 hr; format: functional; conditions: dose mg/kg 0.3-3

Question: With `O=c1c(-c2ccsc2)cc(-c2ccccn2)cn1-c1cccnc1` as the molecule, how does the pIC50 [1] read?
Answer: 6.11

Question: For `O=c1c(-c2ccccc2Cl)cc(-c2ccccn2)cn1-c1cccnc1`, which minimal effective dose [2] is on record?
Answer: 25 mg/kg

Question: What about the pIC50 [1] of the same molecule?
Answer: 6.40

Question: What does the source list for `N#Cc1sccc1-c1cc(-c2ccccn2)cn(-c2cccnc2)c1=O`?
Answer: minimal effective dose [2]: 25 mg/kg; pIC50 [1]: 6.74

Question: With `O=c1c(-c2ccccc2C(F)(F)F)cc(-c2ccccn2)cn1-c1cccnc1` as the molecule, how does the pIC50 [1] read?
Answer: 5.68

Question: Which results are given for `O=c1c(-c2cccnc2F)cc(-c2ccccn2)cn1-c1cccnc1`?
Answer: minimal effective dose [2]: 10 mg/kg; pIC50 [1]: 5.84

Question: With `N#Cc1ccccc1-c1cc(-c2cccnc2)cn(-c2ccccc2)c1=O` as the molecule, how does the pIC50 [1] read?
Answer: 5.40

Question: With `N#Cc1ccccc1-c1cc(-c2ccncc2)cn(-c2ccccc2)c1=O` as the molecule, how does the pIC50 [1] read?
Answer: 5.26

Question: Which results are given for `N#Cc1ccccc1-c1cc(-c2ccccc2)cn(-c2ccccc2)c1=O`?
Answer: minimal effective dose [2]: 25 mg/kg; pIC50 [1]: 6.48

Question: With `N#Cc1ccccc1-c1cc(-c2ccccc2F)cn(-c2ccccc2)c1=O` as the molecule, how does the pIC50 [1] read?
Answer: 6.70

Question: With `N#Cc1ccccc1-c1cc(-c2cccs2)cn(-c2ccccc2)c1=O` as the molecule, how does the pIC50 [1] read?
Answer: 7.00

Question: With `N#Cc1ccccc1-c1cc(-c2ccccc2C#N)c(=O)n(-c2ccccc2)c1` as the molecule, how does the pIC50 [1] read?
Answer: 5.07

Question: With `COc1ccccc1-c1cc(-c2ccccc2C#N)c(=O)n(-c2ccccc2)c1` as the molecule, how does the pIC50 [1] read?
Answer: 6.13

Question: With `N#Cc1ccccc1-c1cc(-c2ccsc2)cn(-c2ccccc2)c1=O` as the molecule, how does the pIC50 [1] read?
Answer: 6.85

Question: With `COc1cccc(-n2cc(-c3ccccn3)cc(-c3ccccc3C#N)c2=O)c1` as the molecule, how does the pIC50 [1] read?
Answer: 6.60

Question: With `COc1ccccc1-n1cc(-c2ccccn2)cc(-c2ccccc2C#N)c1=O` as the molecule, how does the pIC50 [1] read?
Answer: 6.82

Question: With `COc1ccc(-n2cc(-c3ccccn3)cc(-c3ccccc3C#N)c2=O)cc1` as the molecule, how does the pIC50 [1] read?
Answer: 6.36

Question: With `N#Cc1ccccc1-c1cc(-c2ccccn2)cn(-c2ccc(F)nc2)c1=O` as the molecule, how does the pIC50 [1] read?
Answer: 6.30

Question: With `N#Cc1ccccc1-c1cc(-c2ccccn2)cn(-c2ccccc2C#N)c1=O` as the molecule, how does the pIC50 [1] read?
Answer: < 4.82

Question: With `N#Cc1ccc(-n2cc(-c3ccccn3)cc(-c3ccccc3C#N)c2=O)cc1` as the molecule, how does the pIC50 [1] read?
Answer: 6.28

Question: With `COc1ccc(-n2cc(-c3ccccn3)cc(-c3ccccc3C#N)c2=O)cn1` as the molecule, how does the pIC50 [1] read?
Answer: 6.21

Question: With `O=C1COC(c2ccccc2)=NN1c1ccccc1` as the molecule, how does the pIC50 [1] read?
Answer: 5.04

Question: With `O=C1COC(c2ccccc2)=NN1Cc1ccccc1` as the molecule, how does the pIC50 [1] read?
Answer: 4.47

Question: With `O=C1COC(c2ccccc2)=NN1C1CCCCC1` as the molecule, how does the pIC50 [1] read?
Answer: < 3.82

Question: With `O=C1COC(C2CCCCC2)=NN1c1ccccc1` as the molecule, how does the pIC50 [1] read?
Answer: < 3.82

Question: With `CCCC1=NN(c2ccccc2)C(=O)CO1` as the molecule, how does the pIC50 [1] read?
Answer: < 3.82

Question: With `O=C1COC(Cc2ccccc2)=NN1c1ccccc1` as the molecule, how does the pIC50 [1] read?
Answer: < 3.82

Question: With `O=C1CCC(c2ccccc2)=NN1c1ccccc1` as the molecule, how does the pIC50 [1] read?
Answer: 4.55

Question: With `O=c1ccc(-c2ccccc2)cn1-c1ccccc1` as the molecule, how does the pIC50 [1] read?
Answer: 4.16

Question: With `O=c1[nH]cc(-c2ccccc2)cc1-c1ccccc1` as the molecule, how does the pIC50 [1] read?
Answer: 4.24

Question: With `O=c1c(-c2ccccc2)cc(-c2ccccc2)cn1-c1ccccc1` as the molecule, how does the pIC50 [1] read?
Answer: 5.97

Question: With `O=c1c(-c2ccccc2)cc(-c2ccccn2)cn1-c1ccccc1` as the molecule, how does the pIC50 [1] read?
Answer: 6.49

Question: With `O=c1c(-c2ccccc2)cc(-c2ccccn2)cn1-c1cccnc1` as the molecule, how does the pIC50 [1] read?
Answer: 6.36

Question: With `N#Cc1cccc(-c2cc(-c3ccccn3)cn(-c3ccccc3)c2=O)c1` as the molecule, how does the pIC50 [1] read?
Answer: 5.14

Question: With `N#Cc1ccc(-c2cc(-c3ccccn3)cn(-c3ccccc3)c2=O)cc1` as the molecule, how does the pIC50 [1] read?
Answer: 4.54

Question: With `O=c1c(-c2ccccc2F)cc(-c2ccccn2)cn1-c1ccccc1` as the molecule, how does the pIC50 [1] read?
Answer: 6.70

Question: With `O=c1c(-c2ccccc2Cl)cc(-c2ccccn2)cn1-c1ccccc1` as the molecule, how does the pIC50 [1] read?
Answer: 7.00

Question: With `Cc1ccccc1-c1cc(-c2ccccn2)cn(-c2ccccc2)c1=O` as the molecule, how does the pIC50 [1] read?
Answer: 6.40

Question: With `COc1ccccc1-c1cc(-c2ccccn2)cn(-c2ccccc2)c1=O` as the molecule, how does the pIC50 [1] read?
Answer: 5.85

Question: Which minimal effective dose [2] does the source give for `O=c1c(-c2cccnc2F)cc(-c2ccccn2)cn1-c1ccccc1` here?
Answer: 5 mg/kg

Question: And the pIC50 [1]?
Answer: 6.43

Question: With `O=c1c(-c2cccnc2Cl)cc(-c2ccccn2)cn1-c1ccccc1` as the molecule, how does the pIC50 [1] read?
Answer: 6.17

Question: Which minimal effective dose [2] does the source give for `N#Cc1ncccc1-c1cc(-c2ccccn2)cn(-c2ccccc2)c1=O` here?
Answer: 5 mg/kg

Question: What about the pIC50 [1] of the same molecule?
Answer: 6.70

Question: Which results are given for `N#Cc1ccccc1-c1cc(-c2ccccn2)cn(-c2cccnc2)c1=O`?
Answer: minimal effective dose [2]: 10 mg/kg; pIC50 [1]: 6.68

Question: What does the source list for `N#Cc1ccccc1-c1cc(-c2ccccn2)cn(-c2ccccc2)c1=O` [PERAMPANEL]?
Answer: Vd [3]: 4.56 L/kg; minimal effective dose [2]: 2 mg/kg; bioavailability [4]: 64.3%; Ratio [5]: 1.14; Kp at 0.5 h [6]: 1.14; half-life [7]: 70 h; AUC [8]: 0.56 µg/mL/h; ED50 [9]: 0.94 mg/kg; ED50 [10]: 1.6 mg/kg; Tmax [11]: 0.5 h; clearance [12]: 30.3 mL/min/kg; AUC [13]: 0.36 µg/mL/h; Cmax [14]: 170 ng/mL; pIC50 [1]: 7.22; half-life [15]: 2.37 h; Kp at 1 h [16]: 1.06; ED50 [17]: 0.47 mg/kg
